≈ marks a conversion by molar mass, not a printed value.
Experiments:
[1] = target: T1, Renin (Homo sapiens, UniProt P00797); test: Inhibitory activity against purified human renal renin at pH 6.0
T1 sequence (P00797 whole entry): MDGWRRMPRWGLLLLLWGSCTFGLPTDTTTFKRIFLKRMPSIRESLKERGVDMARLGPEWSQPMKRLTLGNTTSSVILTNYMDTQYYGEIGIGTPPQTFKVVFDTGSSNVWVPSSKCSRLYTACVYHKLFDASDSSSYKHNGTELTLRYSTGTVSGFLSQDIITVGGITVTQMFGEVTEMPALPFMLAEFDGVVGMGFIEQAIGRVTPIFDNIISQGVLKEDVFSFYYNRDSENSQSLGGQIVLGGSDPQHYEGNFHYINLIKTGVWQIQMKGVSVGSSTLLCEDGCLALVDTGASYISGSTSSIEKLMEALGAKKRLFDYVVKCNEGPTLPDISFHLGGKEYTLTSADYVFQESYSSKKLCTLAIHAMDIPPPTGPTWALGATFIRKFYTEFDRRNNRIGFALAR

[2] = Solubility in pH 6.5 buffer; format: physicochemical
Outline: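 About 10 mg shaken in 1 mL 0.01 M phosphate buffer, pH 6.5, for 24 h at 37 °C. Suspension filtered through glass wool, diluted in mobile phase, and quantified by HPLC with detection at 214 nm; reported as mg/mL.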

[3] = target: T1, Renin; test: Inhibitory activity against human plasma renin at pH 7.4; format: cell-free
[4] = target: T1, Renin; test: Inhibitory activity against purified human renal renin at pH 6.0
[5] = species on record: Rattus norvegicus; test: In vitro intestinal permeability in rats; format: ADME
Outline: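 Rat jejunum removed after cervical dislocation, washed with balanced electrolyte solution at 4 °C. Central 30 cm mounted for recirculating luminal perfusion (30 mL) at 37 °C under 95% O2-5% CO2. Inhibitor added mucosally at 100 μM with 3H-PEG-900 baseline marker. Mucosal and serosal samples taken every 15 min for 150 min. Inhibitor measured by HPLC-UV and PEG by scintillation. P = J/ΔC from steady-state (45-120 min) regression, cm/h; mean ± SE, n = 2.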

[6] = tested on: Rattus norvegicus; test: Plasma levels in the portal blood vessel of rat after 10 min of administration of 10 mg/kg intraduodenally; format: functional, organism-based; set-up: dose 10 mg/kg
Outline: (§1)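 Male Sprague-Dawley rats, fasted overnight, ≥150 g, under inactin (80 mg/kg ip), pylorus ligated. Carotid and portal vein catheterized. 10 mg/kg injected into the duodenum; paired blood drawn at 10 min. Plasma acetonitrile-precipitated, serially diluted, dried.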

[7] = tested on: Rattus norvegicus; test: Plasma levels in the systemic blood vessel of rat after 10 min of administration of 10 mg/kg intraduodenally; format: functional, organism-based; set-up: dose 10 mg/kg; outline: as §1

| Compound | IC50 [1] | solubility [2] | IC50 [3] | IC50 [4] | also measured |
| --- | --- | --- | --- | --- | --- |
| CC(C)(C)OC(=O)N[C@@H](Cc1ccccc1)C(=O)N[C@@H](Cc1cnc[nH]1)C(=O)N[C@H](CC1CCCCC1)[C@H](O)C(O)(CO)CN=[N+]=[N-] (stereo partly drawn) | 4.8 nM |  |  |  |  |
| [N-]=[N+]=NC[C@@H](O)[C@@H](O)[C@@H](CC1CCCCC1)NC(=O)[C@H](Cc1cnc[nH]1)NC(=O)[C@H](Cc1ccccc1)NC(=O)N1CCOCC1 |  | 2600 µg/mL (≈ 4060 µM) | 2.4 nM | 0.67 nM |  |
| CC(C)C(=O)N[C@@H](Cc1ccccc1)C(=O)N[C@@H](Cc1c[nH]cn1)C(=O)N[C@H](CC1CCCCC1)[C@H](O)[C@H](O)CN=[N+]=[N-] |  | 13 µg/mL (≈ 21.8 µM) | 3.3 nM | 0.55 nM |  |
| COc1ccc(C[C@H](NC(=O)C(C)C)C(=O)N[C@@H](Cc2cnc[nH]2)C(=O)N[C@H](CC2CCCCC2)[C@H](O)[C@H](O)CN=[N+]=[N-])cc1 |  | 29 µg/mL (≈ 46.3 µM) | 10 nM | 2 nM | Permeability [5]: 0.79 cm (10e3*hr)-1 |
| COc1ccc(C[C@H](NC(=O)C(C)C)C(=O)N[C@@H](Cc2c[nH]cn2)C(=O)N[C@H](CC2CCCCC2)[C@H](O)[C@H](O)CN=[N+]=[N-])cc1 |  |  |  |  | Plasma level [6]: 53 ng/mL; Plasma level [7]: 12 ng/mL |
| Cn1c(=O)c2[nH]cnc2n(C)c1=O.O [THEOPHYLLINE] |  |  |  |  | Permeability [5]: 22.35 cm (10e3*hr)-1 |
| COc1ccc(C[C@H](NC(=O)N2CCOCC2)C(=O)N[C@@H](Cc2c[nH]cn2)C(=O)N[C@H](CC2CCCCC2)[C@H](O)[C@H](O)CN=[N+]=[N-])cc1 |  | 1000 µg/mL (≈ 1490 µM) | 20 nM | 4 nM | Permeability [5]: 4.25 cm (10e3*hr)-1; Plasma level [6]: 230 ng/mL; Plasma level [7]: 15 ng/mL |
| CC(C)(C)OC(=O)N[C@@H](Cc1ccccc1)C(=O)N[C@@H](Cc1cnc[nH]1)C(=O)N[C@H](CC1CCCCC1)[C@H](O)[C@@H](CO)CN=[N+]=[N-] | 370 nM |  |  |  |  |
| CC(C)(C)OC(=O)N[C@@H](Cc1ccccc1)C(=O)N[C@@H](Cc1cnc[nH]1)C(=O)N[C@H](CC1CCCCC1)[C@H](O)CN=[N+]=[N-] | 7.5 nM |  |  |  |  |
| [N-]=[N+]=NC[C@@H](O)[C@@H](O)[C@@H](CC1CCCCC1)NC(=O)[C@H](Cc1c[nH]cn1)NC(=O)[C@H](Cc1ccccc1)NC(=O)C1CCOCC1 |  | 23 µg/mL (≈ 36 µM) | 7.6 nM | 0.7 nM |  |

Now from value to compound, other results behind:

| IC50 [1] | solubility [2] | IC50 [3] | IC50 [4] | Compound | also measured |
| --- | --- | --- | --- | --- | --- |
| 20 nM |  |  |  | CC(C)(C)OC(=O)N[C@@H](Cc1ccccc1)C(=O)N[C@@H](Cc1c[nH]cn1)C(=O)N[C@H](CC1CCCCC1)[C@H](O)CCN=[N+]=[N-] |  |
| 55 nM |  |  |  | C=C(CN=[N+]=[N-])[C@@H](O)[C@@H](CC1CCCCC1)NC(=O)[C@H](Cc1c[nH]cn1)NC(=O)[C@H](Cc1ccccc1)NC(=O)OC(C)(C)C |  |
| 0.4 nM |  | 9 nM | 0.4 nM | CC(C)(C)OC(=O)N[C@@H](Cc1ccccc1)C(=O)N[C@@H](Cc1c[nH]cn1)C(=O)N[C@H](CC1CCCCC1)[C@H](O)[C@H](O)CN=[N+]=[N-] |  |
| 26 nM |  |  |  | CC(C)(C)OC(=O)N[C@@H](Cc1ccccc1)C(=O)N[C@@H](Cc1c[nH]cn1)C(=O)N[C@H](CC1CCCCC1)[C@H](O)[C@@H](O)CN=[N+]=[N-] |  |
| 5.4 nM |  |  |  | CC(C)(C)OC(=O)N[C@@H](Cc1ccccc1)C(=O)N[C@@H](Cc1c[nH]cn1)C(=O)N[C@H](CC1CCCCC1)[C@H](O)C(=O)CN=[N+]=[N-] |  |
| 10 nM |  |  |  | CC(C)(C)OC(=O)N[C@@H](Cc1ccccc1)C(=O)N[C@@H](Cc1c[nH]cn1)C(=O)N[C@H](CC1CCCCC1)[C@H](O)[C@H](CO)CN=[N+]=[N-] |  |

Source: ChEMBL document CHEMBL1124504, “Azido glycols: potent, low molecular weight renin inhibitors containing an unusual post scissile site residue” (J Med Chem, 1989)
